In article PMC5557401 (Drug Design, Development and Therapy, 2017):

Key:
A-549 cells = assay: Cell cycle effects and total cell number; type: cell-based, human; settings: A-549, 24 and 48 h of incubation
In short: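 A-549 lung adenocarcinoma cells were exposed to a concentration range from under 100 nM to 50 μM for 24 and 48 h. Cells were immunofluorescently imaged for phosphorylated Rb and total DNA content per cell to assign cell-cycle phase and total cell number. IC50 was derived for the reduction in total cell number.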

[1] = In vitro metabolism with rat liver microsomes, LC-MS; type: in vitro ADME; settings: incubation with rat liver microsomes, phase I

Row | Structure (SMILES) | Cell cycle effects (A-549 cells) | Metabolic reaction (in vitro RLMs metabolites) [1]
1 | COc1ccc(-c2nc(NN=C3C(=O)Nc4ccc(Br)cc43)c3ccccc3n2)cc1OC [Compound 7d, 5-Bromo-3-(2-(2-(3,4-dimethoxyphenyl)quinazolin-4-yl) hydrazono)indolin-2-one] | no effects on the tested parameters | demethylation
2 | CCN(CC)CCNC(=O)c1c(C)[nH]c(/C=C2\C(=O)Nc3ccc(F)cc32)c1C [Sunitinib, reference compound] | reduction in the percentage of cells in G1, with corresponding increases in S or G2/M phases | 
